Published values pooled from the literature.
TDP1: Tyrosyl-DNA phosphodiesterase 1 (TDP1, Homo sapiens, UniProt Q9NUW8)
LDHA: L-lactate dehydrogenase A chain (LDHA, Homo sapiens, UniProt P00338)
MAP3K7: Mitogen-activated protein kinase kinase kinase 7 (MAP3K7, Homo sapiens, UniProt O43318)
PRMT3: Protein arginine N-methyltransferase 3 (PRMT3, Homo sapiens, UniProt O60678)
NTRK1: High affinity nerve growth factor receptor (NTRK1, Homo sapiens, UniProt P04629)
PDE7A: High affinity 3',5'-cyclic-AMP phosphodiesterase 7A (PDE7A, Homo sapiens, UniProt Q13946)
PTPN1: Tyrosine-protein phosphatase non-receptor type 1 (PTPN1, Homo sapiens, UniProt P18031)
MAOA: Amine oxidase [flavin-containing] A (MAOA, Homo sapiens, UniProt P21397)

| target | test | system | setting | IC50 | SMILES |
| --- | --- | --- | --- | --- | --- |
| TDP1 | enzyme activity, inhibitor | – | – | 5.5 µM | COc1cc2c(OC)nc3c4cc5c(cc4cc(OCCCN(C)C)c3c2cc1OC)OCO5 |
| LDHA | enzyme activity, inhibitor | – | pH 7.4 | > 500 µM | COc1cc(C(=O)O)ccc1O[C@@H]1O[C@H](CO)[C@@H](O)[C@H](O)[C@H]1O |
| MAP3K7 | enzyme activity, inhibitor, ATP luminescence | – | – | > 10 µM | C[C@@H]1C[C@H]2O[C@@H]2CC/C=C/C(=O)Cc2cc(O)cc(O)c2C(=O)O1 |
| Glucagon-like peptide 2 receptor (GLP2R, Homo sapiens, UniProt O95838) | cAMP, antagonist | – | – | 3.6 µM | N#Cc1ccc(COc2cccc(C3CCN(Cc4nc5ccc(C(=O)O)cc5n4C[C@@H]4CCO4)CC3)n2)c(F)c1 |
| PRMT3 | enzyme activity, inhibitor, radiometric | – | – | 0.72 µM | CC1(C)C(/C=C/C=C2/N(CCCc3ccccc3)c3ccc4ccccc4c3C2(C)C)=[N+](CCCc2ccccc2)c2ccc3ccccc3c21 |
| Broad substrate specificity ATP-binding cassette transporter ABCG2 (ABCG2, Homo sapiens, UniProt Q9UNQ0) | transporter uptake, inhibitor, radiometric | Sf9 | 0.75 min, cell membranes | 50.3 µM | CCS(=O)(=O)N1CC(CC#N)(n2cc(-c3ncnc4[nH]ccc34)cn2)C1 |
| PRMT3 | enzyme activity, inhibitor, fluorescence | – | – | > 100 µM | CCNC(=O)NCCSC[C@H]1O[C@@H](n2cnc3c(N)ncnc32)[C@H](O)[C@@H]1O |
| NTRK1 | enzyme activity, inhibitor, radiometric | – | – | > 10 µM | Cc1ccc(NC(=O)c2ccc(C)c(C(F)(F)F)c2)cc1C#Cc1nn(C2CCC(O)CC2)c2ncnc(N)c12 (centres unmarked) |
| Rhomboid protease AarA (Providencia stuartii, UniProt P46116) | enzyme activity, inhibitor | – | – | 54 µM | O=c1oc(Cl)c(Cl)c2ccccc12 |
| PDE7A | enzyme activity, inhibitor | – | – | > 0.1 µM | CN1C(=O)c2c(nn(Cc3ccc(-c4cccc(F)n4)cc3)c2Nc2ccccc2)N2C1=N[C@@H]1CCC[C@@H]12 |
| Nucleotide-binding oligomerization domain-containing protein 1 (NOD1, Homo sapiens, UniProt Q9Y239) | ligand displacement, FP | – | – | 0.19 µM | Nc1ncnc2c1ncn2[C@@H]1O[C@H](COP(=O)(O)OP(=O)(O)O)[C@@H](O)[C@H]1O |
| NTRK1 | enzyme activity, inhibitor, radiometric | – | – | 0.144 µM | CCn1ncc2c1-c1cnc(N)c(c1)O[C@H](C)c1cc(F)ccc1-c1nn(C)nc1C2 |
| TDP1 | enzyme activity, inhibitor | – | – | 11 µM | COc1cc2c(OC)nc3c4cc5c(cc4cc(OCCCN4CCC(N6CCCCC6)CC4)c3c2cc1OC)OCO5 |
| PTPN1 | enzyme activity, inhibitor | – | – | > 500 µM | CC1=C[C@@]2(C[C@H](C)[C@H]3CC=C(C)C(=O)[C@@H]3O2)OC1=O |
| Voltage-dependent T-type calcium channel subunit alpha-1I (CACNA1I, Homo sapiens, UniProt Q9P0X4) | ion current, patch clamp | – | – | 0.0007 µM | Fc1ccc(CN(CC(F)(F)F)C2CCN(CCCc3c[nH]c4ccc(Cn5cncn5)cc34)CC2)cc1 |
| MAOA | enzyme activity, inhibitor, fluorescence | – | – | 63.9 µM | COc1cc(/C=C/C(=O)N2CCC(Cc3ccccc3)CC2)ccc1OC1CCCCC1 |
| PRMT3 | enzyme activity, inhibitor, fluorescence | – | – | 5.9 µM | Nc1ncnc2c1ncn2[C@@H]1O[C@H](CSCCNC(=O)NCc2ccc(F)cc2)[C@@H](O)[C@H]1O |
| PDE7A | enzyme activity, inhibitor | – | – | 0.279 µM | COc1cc(/C=C2\SC(=O)NC2=O)cc(F)c1OCCNc1nc2c(cnn2C2CCCC2)c(=O)[nH]1 |
| LDHA | enzyme activity, inhibitor | – | pH 7.4 | > 500 µM | O=C(/C=C/c1ccc(O)c(O)c1)O[C@@H]1C[C@](O)(C(=O)O)C[C@@H](O)[C@H]1O |

| target | test | system | setting | IC50 | SMILES |
| --- | --- | --- | --- | --- | --- |
| Alpha-1A adrenergic receptor (ADRA1A, Homo sapiens, UniProt P35348) | ligand displacement, radioligand | – | – | 0.00036 µM | COc1cccc(OC)c1OCCNCC1COc2ccccc2O1 (centres unmarked) |
| MAOA | enzyme activity, inhibitor | – | – | 50.2 µM | O=c1cc(-c2ccc(O)cc2)oc2c([C@@H]3O[C@H](CO)[C@@H](O)[C@H](O)[C@H]3O)c(O)c([C@@H]3O[C@H](CO)[C@@H](O)[C@H](O)[C@H]3O)c(O)c12 |
| MAP3K7 | enzyme activity, inhibitor, ATP luminescence | – | – | > 10 µM | C[C@@H]1C[C@H]2O[C@@H]2/C=C\C=C\C(=O)Cc2cc(O)cc(O)c2C(=O)O1 |
| NTRK1 | enzyme activity, inhibitor | – | – | 0.0148 µM | Cc1cnc(-c2ccc(-c3ccc(NC(=O)Nc4c(F)cc(F)cc4F)cc3F)c3c2C(=O)NC3)[nH]1 |
| Solute carrier family 22 member 6 (SLC22A6, Homo sapiens, UniProt Q4U2R8) | transporter uptake, inhibitor | – | – | 0.653 µM | O=C(c1ccccc1)c1ccc2n1CCC2C(=O)O (centres unmarked) |
| Glutathione reductase, mitochondrial (GSR, Homo sapiens, UniProt P00390) | enzyme activity, inhibitor, absorbance | – | – | > 100 µM | CN(C)CCCN1c2ccccc2CCc2ccc(Cl)cc21 |
| Homeodomain-interacting protein kinase 4 (HIPK4, Homo sapiens, UniProt Q8NE63) | enzyme activity, inhibitor, radiometric | – | – | 0.003 µM | CNC(=O)c1cc2c(Oc3ccc(NC(=O)C4(C(=O)Nc5ccc(F)cc5)CC4)cc3)ccnc2cc1OC |
| TDP1 | enzyme activity, inhibitor | – | – | 5.5 to 13 µM | CCN(CC)CCCOc1cc2cc3c(cc2c2nc(OC)c4cc(OC)c(OC)cc4c12)OCO3 |
| NTRK1 | enzyme activity, inhibitor | – | with preincubation | > 10 µM | C=CC(=O)Nc1cc(Nc2nccc(Nc3cc(Cl)c(F)cc3C(C)(C)O)n2)c(OC)cc1N1CC[C@@H](N(C)C)C1 |
| PTPN1 | enzyme activity, inhibitor, absorbance | – | pH 7 | 2.8 µM | O=C(CC(=O)c1cccc(N(Cc2ccccc2)Cc2ccccc2)c1)C(=O)N1CCN(C(=O)C(=O)CC(=O)c2cccc(N(Cc3ccccc3)Cc3ccccc3)c2)CC1 |
| Coagulation factor IX (F9, Homo sapiens, UniProt P00740) | enzyme activity, inhibitor | – | – | 2.2 µM | CC[C@@H](C(=O)Nc1ccc(C(N)=O)c(F)c1)n1cc(OC)c(-c2cc(Cl)ccc2-n2cc(C(F)(F)F)nn2)cc1=O |
| Cone cGMP-specific 3',5'-cyclic phosphodiesterase subunit alpha' (PDE6C, Homo sapiens, UniProt P51160) | enzyme activity, inhibitor | – | – | > 20 µM | COc1cc(C[C@H]2C(=O)OC[C@@H]2Cc2ccc(OC)c(OC)c2)ccc1O |
| PRMT3 | enzyme activity, inhibitor, fluorescence | – | – | > 100 µM | Nc1ncnc2c1ncn2[C@@H]1O[C@H](CSCCNC(=O)NCCCc2ccccc2)[C@@H](O)[C@H]1O |
| Receptor-interacting serine/threonine-protein kinase 2 (RIPK2, Homo sapiens, UniProt O43353) | cell-free assay | – | – | 0.2 µM | CC(C)(C)n1nc(-c2ccc3nc(OC4CC4)ccc3c2)c(C(N)=O)c1N |
| PRMT3 | enzyme activity, inhibitor, fluorescence | – | – | 0.52 µM | Nc1ncnc2c1ncn2[C@@H]1O[C@H](CSCCNC(=O)NCc2ccccc2)[C@@H](O)[C@H]1O |
| MAOA | enzyme activity, inhibitor | – | – | 38.6 µM | O=c1cc(-c2ccc(O)cc2)oc2c([C@@H]3O[C@H](CO)[C@@H](O)[C@H](O)[C@H]3O)c(O)cc(O)c12 |
| LDHA | enzyme activity, inhibitor | – | – | 1.2 µM | Cc1nc2ccc(NC(=O)CCNC(=O)CCCc3ccc(CC(C(=O)O)C(=O)O)cc3)cc2s1 |
| PDE7A | enzyme activity, inhibitor | – | – | > 10 µM | COc1ccc(C2=NN(C3CCCCCC3)C(=O)[C@@H]3CC=CC[C@H]23)cc1-c1ccc(C(N)=O)cc1 (relative stereo) |
| PRMT3 | enzyme activity, inhibitor, radiometric | – | – | 3.17 µM | CCCCN1/C(=C/C=C/c2sc3ccc(Br)cc3[n+]2CCCC)Sc2ccc(Br)cc21 |
